Screening data: PubChem BioAssay, several laboratories
Shown are actives, neighbours in structure and some others; about 2.9% of the full set was active somewhere.
Runt-CBFb FRET: blocks binding of human RUNX1 Runt domain to CBFb. Q01196+Q13951. inhibition, % at 20 µM. 220,000 tested, 0.46% active. Cerulean-Runt/Venus-CBFb FRET ratio 530/480, 1 h. AID 1496;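 active = inhibition over about 50% at 20 µM in the single-dose screen, limit read from the data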;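 note: 0% = DMSO wells and 100% = excess unlabeled CBFb competitor control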
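Measured by: fluorescence energy transfer, 422 nm excitation, 530/480 nm emission; Assay system: Cerulean-Runt domain; Medium: Tris pH 7.5 buffer with BSA; Measure: loss of energy transfer signal; Controls: 5 µM unlabeled CBFb as full-inhibition high control; Incubation: protein complex preformed 1 h, compound exposure 1 h, room temperature, dark.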
Runt-SMMHC FRET: blocks binding of human RUNX1 Runt domain to CBFb-SMMHC; inhibition, % at 20 µM; Q01196+Q13951; AID 1434; Cerulean-Runt/Venus-CBFb-SMMHC FRET ratio 530/480, 1 h; 220,000 tested, 0.74% active;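 active = mean inhibition across duplicate retests at 20 µM reaching about 50%, limit read from the data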;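 note: 0% = DMSO wells and 100% = wells with excess untagged CBFb-SMMHC; inhibitors lower the FRET ratio by blocking Runt binding to CBFb-SMMHC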
proKLK7 act: activators of human kallikrein-7 zymogen; P49862; purified proKLK7, EDANS-DABCYL substrate fluorescence; 100% is mature enzyme control, 0% vehicle; activation, % at 7 µM; 370,000 tested, 0.9% active; AID 652039;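 active = activation above the mean of all tested compounds plus 3 SD, computed per campaign excluding outliers beyond control limits, cut at about 13% in these data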
AI-2 QS modul: modulators of Vibrio harveyi AI-2 quorum sensing system. Vibrio harveyi JMH597 AI-2 luminescence/OD600 ratio, 9 h; active compounds read low; strain lacks LuxN and CqsS sensors; 0 = neutral-control median. activity change, % at 7.5 µM. 300,000 tested, 0.4% active. AID 2094; in the data active = activity change below about -75%, passing the limit was not always enough; inconclusive = no clear call, values can overlap the other calls;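 note: luminescence divided by OD600 gain over 9 h not by final OD600 alone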
RanGTP-Impb inh: disruptors of Ran-importin-beta complex formation – biochemical, FRET, CFP-Ran, YFP-importin-beta, homogeneous, primary screen | cell-free CFP-Ran/YFP-importin-beta FRET ratio | inhibition, % (concentration not given with the values) | 300,000 tested, 1.1% active | AID 2216;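 active = more than half of the replicate wells show a fall in the fluorescence ratio signal beyond about 16%, limit read from the data, passing the limit was not always enough; inconclusive = exactly half of the replicate wells pass the set limit; inactive = fewer than half of replicates pass the limit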;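 note: 0% = DMSO wells and 100% = Ran loaded with GDP instead of GTP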
Wee1 stabilizer: inhibitors of human Wee1 degradation | P30291 | HeLa Luc-Wee1K328M stability, luciferase luminescence; 100% = proteasome inhibitor MG132 effect | reporter increase, % at 5 µM | 220,000 tested, 1.2% active | AID 1321;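 active = activation above the mean of all tested compounds plus 3 SD, set per screening run, cut at about 8.8% in these data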;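 note: cells exposed to compound for 20 h before luminescence read; 0% = DMSO alone and 100% = MG132 at 30 µM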
Target sequence (P30291 whole entry K328M): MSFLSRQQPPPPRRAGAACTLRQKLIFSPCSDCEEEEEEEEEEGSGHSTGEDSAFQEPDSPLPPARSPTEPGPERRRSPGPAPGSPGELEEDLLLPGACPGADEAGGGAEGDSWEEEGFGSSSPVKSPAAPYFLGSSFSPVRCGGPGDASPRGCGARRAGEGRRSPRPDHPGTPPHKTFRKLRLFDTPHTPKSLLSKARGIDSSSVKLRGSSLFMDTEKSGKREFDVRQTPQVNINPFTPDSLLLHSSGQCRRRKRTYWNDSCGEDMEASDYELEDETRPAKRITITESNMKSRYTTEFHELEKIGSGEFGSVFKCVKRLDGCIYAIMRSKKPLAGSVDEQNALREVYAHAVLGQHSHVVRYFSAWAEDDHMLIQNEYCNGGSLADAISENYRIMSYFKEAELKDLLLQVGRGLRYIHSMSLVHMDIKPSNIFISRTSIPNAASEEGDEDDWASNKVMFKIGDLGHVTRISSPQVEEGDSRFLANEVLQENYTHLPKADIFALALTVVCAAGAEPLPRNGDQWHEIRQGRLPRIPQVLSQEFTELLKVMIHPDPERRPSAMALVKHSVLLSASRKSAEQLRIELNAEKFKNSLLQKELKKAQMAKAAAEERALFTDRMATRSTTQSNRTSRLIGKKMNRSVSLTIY
Numbers without * were called inactive.

What do the screens show for `O=C(Nc1cccc(Cl)c1)NC1CC2CCC(C1)N2Cc1ccco1` (configuration not stated)?
Runt-CBFb FRET: 2.5; Runt-SMMHC FRET: -2.4; proKLK7 act: -0.3; AI-2 QS modul: -1.0; RanGTP-Impb inh: 33.5*; Wee1 stabilizer: -0.6

Results for COc1ccc2c(C=Nc3c(C)n(C)n(-c4ccccc4)c3=O)c(O)n(Cc3ccco3)c(=O)c2c1 ?
Runt-CBFb FRET: -9.9; Runt-SMMHC FRET: -139.6; proKLK7 act: -61.8; AI-2 QS modul: 23.1; RanGTP-Impb inh: 20.4*; Wee1 stabilizer: 5.3

Results for CCOC(=O)C1=C(C)OC(N)=C(C#N)C1c1cccs1 (configuration not stated) ?
Runt-CBFb FRET: 1.6; Runt-SMMHC FRET: -3.6; proKLK7 act: -1.5; AI-2 QS modul: 11.5; RanGTP-Impb inh: 5.1; Wee1 stabilizer: 1.4

What do the screens show for `Cc1cc(C)c2nc(N3CCCN(C(=O)c4cnccn4)CC3)c(C#N)cc2c1`?
Runt-CBFb FRET: 11.0; Runt-SMMHC FRET: 30.9; proKLK7 act: 1.8; AI-2 QS modul: 23.8; RanGTP-Impb inh: 38.8*; Wee1 stabilizer: 1.0

How did CCC1OC2(C)OC(=N)C1(C#N)C(C#N)(C#N)C2c1ccccc1 (configuration not stated) do in these assays?
Runt-CBFb FRET: 21.7; Runt-SMMHC FRET: 66.7; proKLK7 act: 12.4; AI-2 QS modul: 24.7; RanGTP-Impb inh: 33.0*; Wee1 stabilizer: 0.1

What do the screens show for `Fc1ccc(-c2n[nH]c(=S)n2-c2ccc3c(c2)OCCO3)cc1`?
Runt-CBFb FRET: 2.5; Runt-SMMHC FRET: 15.9; proKLK7 act: 0.3; AI-2 QS modul: 6.7; RanGTP-Impb inh: 2.6; Wee1 stabilizer: 9.1*

What do the screens show for `COC(=O)c1ccc(NC(=O)Cn2nc(C)c3ccccc3c2=O)cc1`?
proKLK7 act: 0.5; AI-2 QS modul: -96.2*; RanGTP-Impb inh: -3.7

Results for Cc1cccn2c(=O)c3cc(C(=O)NC4CCCC4)sc3nc12 ?
proKLK7 act: 3.5; AI-2 QS modul: 45.4; RanGTP-Impb inh: -0.8

Results for COc1cc2c(cc1OC)C(Cc1ccc(O)cc1)NCC2 (configuration not stated) ?
Runt-CBFb FRET: 0.2; Runt-SMMHC FRET: 1.9; proKLK7 act: 4.3; AI-2 QS modul: 1.2; RanGTP-Impb inh: -0.5; Wee1 stabilizer: -0.6

What do the screens show for `O=C(CCc1nnc2n(Cc3ccc(F)cc3)c(=O)c3ccccc3n12)N1CCN(c2ccccn2)CC1`?
proKLK7 act: 0.7; AI-2 QS modul: 53.7; RanGTP-Impb inh: -0.6

Results for O=C(N1CCOCC1)N1CCN(C(=O)N2CCOCC2)CC1 ?
Wee1 stabilizer: 2.3

What do the screens show for `CC(C)c1nc2cc(C(=O)N3CCN(c4cnccn4)CC3)ccc2o1`?
proKLK7 act: 1.7; AI-2 QS modul: 24.6; RanGTP-Impb inh: 0.3

How did CCC(C)(C)n1nnnc1C(c1cc2ccc(OC)cc2[nH]c1=O)N1CCc2ccccc2C1 (configuration not stated) do in these assays?
Runt-CBFb FRET: -19.9; Runt-SMMHC FRET: -5.1; proKLK7 act: -7.7; AI-2 QS modul: 11.2; RanGTP-Impb inh: 16.1*; Wee1 stabilizer: 4.7

What do the screens show for `CC(C)OC(=O)c1ccc(NC(=O)C2C3CC4OC(=O)C2C4C3)cc1` (configuration not stated)?
Runt-CBFb FRET: -1.1; Runt-SMMHC FRET: 4.0; proKLK7 act: 0.4; AI-2 QS modul: 26.5; Wee1 stabilizer: 9.8*

How did Cc1ccc(S(=O)(=O)c2cc3c(=O)n4cccc(C)c4nc3n(CC3CCCO3)c2=N)cc1C (configuration not stated) do in these assays?
Runt-CBFb FRET: 65.8*; Runt-SMMHC FRET: 88.1*; proKLK7 act: -2.0; AI-2 QS modul: 22.2; RanGTP-Impb inh: 136.6*; Wee1 stabilizer: -0.4

How did CCCCn1c(N)c(N(CCOC)C(=O)COc2ccc(Cl)cc2)c(=O)[nH]c1=O do in these assays?
Runt-CBFb FRET: -2.7; Runt-SMMHC FRET: -1.2; proKLK7 act: -0.1; AI-2 QS modul: 2.4; RanGTP-Impb inh: -3.7; Wee1 stabilizer: -2.7

Results for Cc1cccn2c(=O)c3cc(S(=O)(=O)c4ccccc4)c(=N)n(CC4CCCO4)c3nc12 (configuration not stated) ?
Runt-CBFb FRET: 11.9; Runt-SMMHC FRET: 81.0*; AI-2 QS modul: -4.8; RanGTP-Impb inh: 158.1*; Wee1 stabilizer: -2.5

Results for Cc1cc(C)c(C#N)c(SC(F)F)n1 ?
Runt-CBFb FRET: 0.1; Runt-SMMHC FRET: -1.1; proKLK7 act: -0.7; AI-2 QS modul: 16.7; RanGTP-Impb inh: 98.1*; Wee1 stabilizer: 1.6

Results for N#Cc1ccccc1NC1=CC(=O)CCC1 ?
Runt-CBFb FRET: -1.5; Runt-SMMHC FRET: 1.8; proKLK7 act: 0.9; AI-2 QS modul: 12.0; RanGTP-Impb inh: 57.5*; Wee1 stabilizer: 2.7

Results for CC1CC(O)C2C3(C)CCCC2(COC3=O)C12CCC1(CCOC1=O)O2 (configuration not stated) ?
proKLK7 act: 0.1

What do the screens show for `CCOC(=O)C1=C(CSc2nc3c(cc2C#N)CN(C)CC3)OC(N)=C(C#N)C1c1ccc(Cl)cc1` (configuration not stated)?
Runt-CBFb FRET: 23.4; Runt-SMMHC FRET: 58.6*; proKLK7 act: 0.3; AI-2 QS modul: 23.1; RanGTP-Impb inh: 26.9*; Wee1 stabilizer: 2.2

How did O=C(Nc1cccc(NC(=O)c2ccccc2Cl)c1)c1ccc([N+](=O)[O-])o1 do in these assays?
proKLK7 act: 0.7; AI-2 QS modul: -191.5*; RanGTP-Impb inh: 4.7

Results for Cc1nc(-c2cccs2)sc1C(=O)O ?
Runt-CBFb FRET: 1.6; Runt-SMMHC FRET: -2.2; proKLK7 act: 1.1; AI-2 QS modul: 39.8; RanGTP-Impb inh: 1.0; Wee1 stabilizer: -0.9

How did COc1ccc(NS(=O)(=O)c2ccc(NC(=O)c3ccc(Br)cc3)cc2)nn1 do in these assays?
Runt-CBFb FRET: -1.8; Runt-SMMHC FRET: -0.5; proKLK7 act: -0.8; AI-2 QS modul: 32.7; RanGTP-Impb inh: 1.8; Wee1 stabilizer: -3.2

What do the screens show for `Cc1cc(C)c2c(CN3CCN(Cc4ccccc4)CC3)cc(=O)oc2c1C`?
proKLK7 act: 0.5; AI-2 QS modul: 20.2; RanGTP-Impb inh: 1.4

Results for N#CC1=C(N)C(C#N)(C#N)C(c2ccc[nH]2)C2CCCC=C12 (configuration not stated) ?
Runt-CBFb FRET: -87.6; Runt-SMMHC FRET: -162.8; proKLK7 act: 3.4; AI-2 QS modul: 12.5; RanGTP-Impb inh: -14.1; Wee1 stabilizer: 0.4
